According to BindingDB's records for doi:10.1021/jm0003844 (Pfizer, 2001):

Biological target: Human immunodeficiency virus type 1 protease (Human immunodeficiency virus 1, UniProt Q72874)
Test: HIV-1 protease inhibition.
How it was run: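 Affinity-purified HIV-1 protease (1.5 nM final) with 40 µM peptide substrate His-Lys-Ala-Arg-Val-Leu-(p-NO2-Phe)-Glu-Ala-Nle-Ser-NH2 and 1.0% DMSO. Buffer: 80 mM MES, 160 mM NaCl, 1.0 mM DTT, 1.0 mM EDTA, 0.1% PEG 8000, pH 6.2. Incubated 60 min at 37 °C, then quenched with TFA (2% final). Products separated by reverse-phase HPLC and read at 220 nm. Percent control derived from % conversion with vs without inhibitor; IC50 then determined.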

SMILES | IC50 [nM]
Cc1cc(SC2C(=O)CC(CCc3ccsc3CO)(C(C)C)OC2=O)c(C(C)(C)C)cc1CO (centres undefined) [3-(2-tert-Butyl-4-hydroxymethyl-5-methyl-phenylsulfanyl)-4-hydroxy-6-[2-(2-hydroxymethyl-thiophen-3-yl)-ethyl]-6-isopropyl-5,6-dihydro-pyran-2-one] | 14
Cc1cc(SC2C(=O)CC(CCc3cscn3)(C(C)C)OC2=O)c(C(C)(C)C)cc1CO (centres undefined) [3-(2-tert-Butyl-4-hydroxymethyl-5-methyl-phenylsulfanyl)-4-hydroxy-6-isopropyl-6-(2-thiazol-4-yl-ethyl)-5,6-dihydro-pyran-2-one] | 1.3
Cc1cc(SC2C(=O)CC(CCc3nc(C(C)C)cs3)(C(C)C)OC2=O)c(C(C)(C)C)cc1CO (centres undefined) [3-(2-tert-Butyl-4-hydroxymethyl-5-methyl-phenylsulfanyl)-4-hydroxy-6-isopropyl-6-[2-(4-isopropyl-thiazol-2-yl)-ethyl]-5,6-dihydro-pyran-2-one] | 14
Cc1cc(SC2C(=O)CC(CCc3ncsc3C)(C(C)C)OC2=O)c(C(C)(C)C)cc1CO (centres undefined) [3-(2-tert-Butyl-4-hydroxymethyl-5-methyl-phenylsulfanyl)-4-hydroxy-6-isopropyl-6-[2-(5-methyl-thiazol-4-yl)-ethyl]-5,6-dihydro-pyran-2-one] | 1.3
